This is a sample that favours compounds with a hit; in the whole collection about 1.5% have one here.
CCR6 antagonist = CCR6 receptor antagonists, primary screen, cell-based, CHO-K1, luminescence, beta-arrestin, uHTS. actives 0.49% (n = 340,000). AID 493098, 2011. inhibition, % at 20 µM. CHO-K1 CCR6 PathHunter beta-arrestin, CCL20-stimulated;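 active = compounds whose inhibition of the agonist-driven luminescence signal at 20 µM reaches about 50%, limit read from the data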;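 also: cells stimulated with CCL20 at 14 nM final; plate controls were DMSO with CCL20 for no effect and DMSO without agonist for full effect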
Target sequence (P51684 whole entry, looked up): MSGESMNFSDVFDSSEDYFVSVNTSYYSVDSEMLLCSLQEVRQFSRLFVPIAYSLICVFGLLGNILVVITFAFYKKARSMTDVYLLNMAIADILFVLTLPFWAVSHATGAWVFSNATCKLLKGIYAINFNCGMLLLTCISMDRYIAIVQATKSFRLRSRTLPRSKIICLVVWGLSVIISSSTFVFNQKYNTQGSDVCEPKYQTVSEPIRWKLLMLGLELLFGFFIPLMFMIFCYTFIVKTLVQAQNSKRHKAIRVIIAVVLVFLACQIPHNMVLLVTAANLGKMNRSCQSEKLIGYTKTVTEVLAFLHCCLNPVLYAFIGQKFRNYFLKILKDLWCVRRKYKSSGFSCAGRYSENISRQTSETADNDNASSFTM
APJ agonist = agonists of human apelin receptor APJ, primary screen, CHO-K1 cells, PathHunter beta-arrestin, luminescence; P35414; 0% DMSO wells, 100% apelin; activation, % at 20 µM; actives 0.11% (n = 330,000); AID 2520, 2010;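 active = activation more than six SD over the plate average, tested at 20 µM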;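 also: 0% = DMSO alone and 100% = apelin-13 at 10 nM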
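Assay system: CHO-K1 APJ beta-arrestin complementation cell line / Compound: single test compound dose, 20 µM final, 1% DMSO / Times: overnight seeding, 90 min compound at 25 °C, 1 h detection / Technique: beta-gal luminescence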
EBI2 block = EBI2 receptor antagonists, beta-arrestin recruitment, primary screen, cell-based, luminescence, 7a,25-OHC stimulation, uHTS | inhibition, % at 5 µM | 7a,25-OHC stimulated | G-protein coupled receptor 183 (Homo sapiens), P32249 | actives 0.81% (n = 360,000) | AID 651636, 2012; in the data active = inhibition above about 38%;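 also: enzyme fragment complementation signal reports receptor beta-arrestin coupling in cells; 0% = agonist plus DMSO wells and 100% = wells without agonist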
CXCR6 block = CXCR6 receptor inhibitors, primary screen, cell-based, beta-arrestin, luminescence, CHO-K1 PathHunter, 1536-well; actives 0.36% (n = 360,000); inhibition, % at 20 µM; AID 602244, 2012; C-X-C chemokine receptor type 6 (Homo sapiens), O00574; in the data active = inhibition above about 34%, passing the limit was not always enough;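 also: antagonist mode with CXCL16 agonist at 10 nM final; 0% = 10 nM CXCL16 with DMSO and 100% = unstimulated wells without agonist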
APJ antag = antagonists of human apelin receptor APJ, primary screen, CHO-K1 cells, beta-arrestin complementation, luminescence | P35414 | inhibition, % at 20 µM | actives 0.32% (n = 330,000) | AID 2521, 2010;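 active = inhibition above about 40% at 20 µM, limit read from the data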;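 also: cells challenged with 10 nM apelin-13 agonist together with compound; plate controls were apelin-13 plus DMSO wells for no effect and DMSO wells lacking apelin-13 for full effect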
APJ ag confirm = agonists of human apelin receptor APJ, confirmation, cell-based, single concentration, CHO-K1, beta-arrestin, luminescence. shares compounds with APJ agonist. CHO-K1 APJ PathHunter beta-arrestin. activation, % at 20 µM. actives 10% (n = 310). AID 2764, 2010;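 active = activation above 40%, taking the highest of four retests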;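 also: plate controls were DMSO wells for no effect and apelin-13 at 10 nM for full effect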
The depositor's hits bear a star; · = not tested or not shown.

SMILES | CCR6 antagonist | APJ agonist | EBI2 block | CXCR6 block | APJ antag | APJ ag confirm
Cc1cccc(CN(C(=S)Nc2c(C)cccc2C)c2cccnc2)c1 | 5 | -2 | 3 | -12 | 17 | ·
Cn1cc(Br)c(C(=O)NNC(=O)Nc2ccccc2C(F)(F)F)n1 | -8 | -2 | -6 | -3 | -2 | ·
O=C(NCCCN1CCOCC1)c1cc(S(=O)(=O)N2CCOCC2)ccc1Cl | 0 | -1 | 1 | 6 | -3 | ·
CC1CN(C(=O)c2cc3cc(F)ccc3[nH]2)CC(C)O1 (configuration not stated) | 8 | 2 | -2 | 0 | -5 | ·
C=CCNc1nc(NCCOC)c2sc(-c3ccccc3)cc2n1 | · | · | 25 | 10 | · | ·
O=C(NCc1ccccc1)N1CCC(Cc2ccccc2)CC1 | 11 | -3 | 5 | 5 | -1 | ·
COc1ccc2c(c1)c1nc3n(c(=O)c1n2CC(=O)Nc1cc(C)[nH]n1)CCS3 | · | 4 | · | · | 0 | ·
COc1cccc(C(C(=O)NC2CCCC2)N2CCN(c3cc(C)ccc3C)CC2)c1OC (configuration not stated) | · | · | 6 | · | · | ·
Cc1ccc(-c2nn(-c3ccccc3)cc2/C=N/NC(=O)c2ccc(Br)o2)cc1 | -8 | 13* | -6 | -2 | -10 | 25
CCN(CC)S(=O)(=O)c1ccc(OCC(=O)NC(=O)Cc2ccccc2)c([N+](=O)[O-])c1 | 2 | 12* | -8 | -1 | -137 | 26
CCc1ccc(S(=O)(=O)/N=C2\C=C(Nc3cccc(C(=O)O)c3)C(=O)c3ccccc32)cc1 | 45 | -2 | -2 | 18 | 1 | ·
COc1ccc(C(=O)O/N=C(\N)c2ccccc2Cl)cc1OC | -15 | 11* | -12 | -18 | -40 | 39
O=C(/C=C/c1ccc(OCCCF)cc1)Nc1ccnc(-c2ccncc2)n1 | -18 | 16* | 7 | -7 | -24 | 36
CN(C)C(=O)C12CCC(C)(C(=O)C1Br)C2(C)C (configuration not stated) | 0 | 3 | -4 | 0 | -1 | ·
OC[C@@H]1CN(Cc2cccc(C(F)(F)F)c2)C[C@H](n2cnc3c(NCc4ccc(F)cc4)ncnc32)O1 | · | · | 9 | -8 | · | ·
CCCCNc1c(-c2ccc(OC)c(SC(C)CC)c2)nc2ccc(C)cn12 (configuration not stated) | 25 | 26* | -71 | 12 | -28 | 9
CC1=NOC(=O)/C1=C\c1ccc(-c2cccc(Cl)c2)o1 | · | 15* | -9 | 96* | -24 | 16
Cc1ccc(-n2nnc3c(=O)oc4ccccc4c32)cc1 | -15 | 32* | -19 | 24 | -28 | 37
CC(C)CCN(C(=S)NC(=O)C1CCCCC1)c1c(N)n(Cc2ccccc2)c(=O)[nH]c1=O | 0 | 33* | 2 | 8 | -7 | 39
CCN(CC(=O)N1CCCC1)S(=O)(=O)c1cc(C)ccc1OC | 16 | 30* | 6 | 4 | 9 | 7
CCCCC[C@H](C)N1C[C@@H](COCc2ccccc2)Oc2cc(N3CC[C@@H](O)C3)ccc2S1(=O)=O | · | · | 9 | 3 | · | ·
Cc1cc(Cl)n2c(nc3ccccc32)c1C#N | 17 | · | -11 | 12 | · | ·
CC(=O)Nc1ccc(OCC(=O)Nc2ccc(Cl)c(S(=O)(=O)N3CCOCC3)c2)cc1 | · | 17* | -20 | -17 | 0 | -1
CCc1nnc(NC(=O)CSc2nc3cccnc3n2C2CCCCC2)s1 | 10 | 53* | 7 | 10 | 0 | 62*
COC(=O)CSc1nnc([C@H](Cc2ccccc2)NC(=O)OC(C)(C)C)o1 | -2 | 0 | -1 | -2 | -15 | ·
SMILES | CCR6 antagonist | APJ agonist | EBI2 block | CXCR6 block | APJ antag | APJ ag confirm
O=C(COC(=O)CCc1nc2ccccc2c(=O)[nH]1)Nc1ccc(OC(F)(F)F)cc1 | 4 | -1 | 0 | 3 | 12 | ·
Cc1ccc(C2C(C#N)=C(N)Oc3nc(-c4ccccc4)[nH]c32)o1 (configuration not stated) | -18 | 30* | -19 | -9 | -1 | 15
Cc1nn(-c2ccccc2)c(Cl)c1C(=O)N1CCN(c2ncnc3c2cnn3-c2ccccc2)CC1 | -23 | 18* | -67 | 7 | -39 | 30
CCOc1ccc(/C=N/NC(=O)Nc2ccccc2)cc1 | -12 | -1 | 18 | 5 | 14 | ·
CCSc1ccc(/C(N)=N/OC(=O)c2cccs2)cn1 | -32 | 43* | -18 | -43 | -168 | 11
Cc1ccc(-c2nn(-c3ccccc3)cc2/C=C/C(=O)OCC(=O)NC2CC2)o1 | -10 | 12* | -15 | -6 | -27 | 5
CCCCc1ccc(N/C(N)=N/c2nc(C)cc(C)n2)cc1 | -2 | 43* | -18 | 3 | -28 | 17
CCn1c(C)nc2cc(-c3nnc(-c4c(-c5ccccc5)noc4C)o3)ccc21 | -24 | 17* | 30 | -2 | -5 | 5
O=C1CCN(Cc2ccccc2)N1 | 11 | 0 | -1 | -4 | 18 | ·
C/C(=N\NC(=O)C(c1ccccc1)c1ccccc1)c1ccc(O)cc1 | 25 | -2 | -10 | 3 | -20 | ·
N#CN1C2CCC1CC(O)(c1ccccc1)C2 (configuration not stated) | · | · | -7 | -5 | · | ·
CC1CCN(CCNC(=O)c2ccc3c(=O)n(Cc4ccc(Cl)cc4)c(=S)[nH]c3c2)CC1 | -5 | 33* | -1 | 1 | 0 | 9
O=C(COc1ccc2ccccc2c1Br)N1CCCC1 | -12 | 0 | 2 | 3 | -24 | ·
CC1=CC(=O)C(C(C)C)=C/C1=N/OS(=O)(=O)c1ccccc1 | 7 | 185* | -44 | -3 | -35 | 78*
COC/C=C/C1=CC2=CC(=O)C(C)(OC(=O)c3cnc4ccccc4n3)C(=O)C2=CN1C1CCCC1 (configuration not stated) | · | 122* | · | · | -55 | 21
Cc1cccc(/C(N)=N/OC(=O)c2cccc3ccccc23)c1 | · | 36* | -3 | -33 | -128 | 32
COc1ccc(S(=O)(=O)N(C)C[C@H]2Oc3c(NS(=O)(=O)c4ccc(F)cc4)cccc3C(=O)N([C@H](C)CO)C[C@@H]2C)cc1 | -7 | -4 | 1 | 8 | 3 | ·
COc1ccccc1C(=O)O/N=C(\N)c1ccccc1Cl | -9 | 3 | -14 | -6 | -38 | ·
CCN(CC)CCNC(=O)c1ccc(NC(=O)c2cc(-c3ccco3)nc3ccccc23)cc1 | 7 | 55* | 5 | 4 | -19 | 2
CN1CCN(S(=O)(=O)c2cc([N+](=O)[O-])ccc2N/N=C/c2ccc(Cl)cc2)CC1 | -3 | 4 | -9 | 3 | 8 | ·
O=C(NCc1ccco1)/C(=C/c1ccc(C(F)(F)F)cc1)c1nc2ccccc2[nH]1 | 1 | -3 | -3 | -2 | 16 | ·

From PubChem
